Activity calls are given as the source filed them. The rule behind the calls is not given here.
Experiments:
[1] = test system: Toxoplasma gondii; assay: Inhibition of Toxoplasma gondii 2F1 invasion in HFF cells assessed as beta-galactosidase activity at 10 uM; type: functional, organism-based
Procedure, shortened: (§1)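 2F1 tachyzoites in invasion medium (DMEM, 1% FBS, 10 mM HEPES) at 4 × 10^6/ml, preincubated 15 min at room temperature with inhibitor (10 or 50 μM) or DMSO, then loaded onto HFF monolayers for 30 min at 37°C, 5% CO2. Washed six times with cold PBS containing Ca/Mg, lysed, and β-gal measured with CPRG (45 min, 37°C) at A550. Two independent experiments in duplicate.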

[2] = test system: Toxoplasma gondii; assay: Inhibition of Toxoplasma gondii 2F1 invasion in HFF cells assessed as beta-galactosidase activity at 50 uM relative to control; type: functional; conditions: 2F1, HFF; procedure, shortened: as §1
[3] = test system: Toxoplasma gondii; assay: Inhibition of Toxoplasma gondii 2F1 invasion in HFF cells by red/green invasion assay; type: functional, organism-based; conditions: 2F1, HFF
Procedure, shortened: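 Red/green assay: 2F1 parasites (5 × 10^7/ml in invasion medium) preincubated 15 min at room temperature with inhibitor (0.1 to 100 μM) or DMSO, then put on HFF for 15 min at 37°C. After fixation, attached parasites were stained with rabbit anti-SAG1 before permeabilization and invaded ones with MAb 9E11 after 0.1% Triton; DAPI marked nuclei. Associated parasites per host nucleus normalized to solvent control; three experiments, eight fields/well.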

[4] = test system: Toxoplasma gondii; assay: Effect on gliding motility in Toxoplasma gondii RH at 50 uM; type: functional, organism-based
Procedure, shortened: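 RH tachyzoites in HHE medium (HBSS, 10 mM HEPES, 1 mM EGTA), pretreated 15 min at room temperature with 50 μM inhibitor or DMSO, then allowed to glide 15 min at 37°C on slides coated with 50% FBS or poly-L-lysine. Fixed, and SAG1-containing trails stained with MAb 9E11 and visualized by epifluorescence at ×600.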

[5] = test system: Toxoplasma gondii; assay: Reduction of AMA1 secretion in Toxoplasma gondii 2F1 at 50 uM; type: functional, organism-based
Procedure, shortened: (§2)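 2F1 parasites in DGH medium (DMEM, 2 mM glutamine, 10 mM HEPES), ~3–6 × 10^7 per reaction, pretreated 15 min at room temperature with 50 μM inhibitor or DMSO. Induced secretion used 2 min at 37°C with 1% ethanol; basal secretion used 20 min at 37°C without ethanol. Supernatant (ESA) immunoblotted for MIC2, AMA1, MIC5, MIC10 and GRA1; chemiluminescence quantified by CCD.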

[6] = test system: Toxoplasma gondii; assay: Reduction of MIC5 secretion in Toxoplasma gondii 2F1 at 50 uM; type: functional, organism-based; procedure, shortened: as §2
[7] = test system: Toxoplasma gondii; assay: Reduction of MIC10 secretion in Toxoplasma gondii 2F1 at 50 uM; type: functional, organism-based; procedure, shortened: as §2
[8] = test system: Toxoplasma gondii; assay: Inhibition of microneme protein secretion in Toxoplasma gondii 2F1

SMILES	Activity [1]	also measured
CC(C)C[C@H](NC(=O)[C@H]1O[C@@H]1C(=O)O)C(=O)NCCCCN=C(N)N	inactive	–
Cc1cccc(C)c1C(=O)OCC(=O)[C@@H](N)CC(N)=O	inactive	–
CC(C)C[C@@H](NC(=O)N1CCOCC1)C(=O)N[C@@H](/C=C/S(=O)(=O)c1ccccc1)CCc1ccccc1	–	inhibition at 50 µM [2]: 70%; IC50 [3]: 10 µM; Activity [4]: Active; Activity [5]: Active; Activity [6]: Active; Activity [7]: Active; IC50 [8]: 25 µM
CC(=O)N1CCC[C@H]1C(=O)N[C@@H](CCCNC(=N)N)C(=O)N[C@@H](CCCCN)C(=O)N[C@H](/C=C/S(=O)(=O)c1ccccc1)CC(N)=O	inactive	–
Cc1cccc(C)c1C(=O)OCC(=O)[C@@H](N)CCCNC(=N)N	inactive	–
CCOC(=O)C1OC1C(=O)N[C@@H](CC(C)C)C(=O)NCCc1ccc(O)cc1 (stereo partly drawn)	inactive	–
CC(C)C[C@H](/C=C/S(=O)(=O)c1ccccc1)NC(=O)[C@@H](CC(C)C)NC(=O)[C@@H](CC(C)C)NC(=O)OCc1ccccc1	inactive	inhibition at 50 µM [2]: 50%; IC50 [3]: 12.5 µM; Activity [4]: Active; Activity [5]: Active; Activity [6]: Active; Activity [7]: Active; IC50 [8]: 50 µM
Cc1cccc(C)c1C(=O)OCC(=O)CN	inactive	–
CCC(C)[C@H](NC(=O)C1OC1C(=O)NCC(C)C)C(=O)N1CCC[C@@H]1C(=O)O (stereo partly drawn)	inactive	–
CC(=O)N[C@@H](Cc1ccc(O)cc1)C(=O)N[C@@H](CCCCN)C(=O)N[C@@H](CC(C)C)C(=O)N[C@H](/C=C/S(=O)(=O)c1ccccc1)CC(N)=O	inactive	–
CCOC(=O)[C@H]1O[C@@H]1C(=O)N[C@@H](CC(C)C)C(=O)NCCC(C)C	inactive	–
CN1CCN(C(=O)N[C@@H](Cc2ccccc2)C(=O)N[C@H](/C=C/S(=O)(=O)c2ccccc2)CCc2ccccc2)CC1	inactive	–
CC(=O)N1CCC[C@H]1C(=O)N[C@@H](CCCCN)C(=O)N[C@@H](CCCNC(=N)N)C(=O)N[C@H](/C=C/S(=O)(=O)c1ccccc1)CC(N)=O	inactive	–
CC(=O)N[C@@H](Cc1ccc(O)cc1)C(=O)N[C@@H](CCCCN)C(=O)N[C@@H](CCCCN)C(=O)N[C@H](/C=C/S(=O)(=O)c1ccccc1)CC(N)=O	inactive	–
CC(C)C[C@H](/C=C/S(=O)(=O)c1ccccc1)NC(=O)[C@@H](CC(C)C)NC(=O)[C@@H](CC(C)C)NC(=O)Cc1cc(I)c(O)c([N+](=O)[O-])c1	inactive	–
CC(=O)N[C@@H](Cc1ccc(O)cc1)C(=O)N[C@@H](CCCNC(=N)N)C(=O)N[C@@H](CCCCN)C(=O)N[C@H](/C=C/S(=O)(=O)c1ccccc1)CC(N)=O	inactive	–
CC(=O)N[C@@H](Cc1ccc(O)cc1)C(=O)N[C@@H](CCCCN)C(=O)N[C@@H](CCCNC(=N)N)C(=O)N[C@H](/C=C/S(=O)(=O)c1ccccc1)CC(N)=O	inactive	–
CC(=O)N1CCC[C@H]1C(=O)N[C@@H](CCCCN)C(=O)N[C@@H](CCCCN)C(=O)N[C@H](/C=C/S(=O)(=O)c1ccccc1)CC(N)=O	inactive	–
CC(C)C[C@@H](/C=C/S(C)(=O)=O)NC(=O)[C@H](CC(C)C)NC(=O)[C@H](CC(C)C)NC(=O)[C@@H](N)Cc1ccc(O)cc1	inactive	–
CC(=O)N[C@@H](Cc1ccc(O)cc1)C(=O)N[C@@H](CCCNC(=N)N)C(=O)N[C@@H](CC(C)C)C(=O)N[C@H](/C=C/S(=O)(=O)c1ccccc1)CC(N)=O	inactive	–
Cc1cccc(C)c1C(=O)OCC(=O)[C@@H](N)CC(C)C	inactive	–
O=c1oc(Cl)c(Cl)c2ccccc12	inactive	IC50 [3]: 12.5 µM
CC(=O)N1CCC[C@H]1C(=O)N[C@@H](CCCNC(=N)N)C(=O)N[C@@H](CC(C)C)C(=O)N[C@H](/C=C/S(=O)(=O)c1ccccc1)CC(N)=O	inactive	–
CC(=O)N1CCC[C@H]1C(=O)N[C@@H](CCCCN)C(=O)N[C@@H](CC(C)C)C(=O)N[C@H](/C=C/S(=O)(=O)c1ccccc1)CC(N)=O	inactive	–

From ChEMBL document CHEMBL1142206, “Cysteine protease inhibitors block Toxoplasma gondii microneme secretion and cell invasion” (Antimicrob Agents Chemother, 2007)
